SMILES strings stand for the structures. Active and inactive are the calls of the source. No cut-off for these calls is given here.

Series [1] addresses 72 kDa type IV collagenase (Homo sapiens) (UniProt P08253). The series is described as follows: Inhibition of MMP-2 activity in human HT1080 cells by gelatin zymography. It counts as cell-based. The settings on record: HT-1080. An outline of the steps:
(§1)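 HT1080 human fibrosarcoma cells grown in DMEM with 10% FBS; cells treated with compound, 0.5% DMSO as vehicle control, dose series 2.5–10 µM. Conditioned media run on 10% polyacrylamide/0.4% SDS gels containing 2 mg/ml gelatin, non-reducing, 120 V 150 min. Gels washed in 2.5% Triton X-100 30 min, developed overnight at 37 °C (50 mM Tris–HCl pH 7.6, 200 mM NaCl, 5 mM CaCl2, 0.2% Brij-35). Bands quantified densitometrically as % inhibition; triplicates, three independent experiments.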

In series [2] the target is Matrix metalloproteinase-9 (Homo sapiens) (UniProt P14780). Description: Inhibition of MMP-9 activity in human HT1080 cells by gelatin zymography. The class given is cell-based. The conditions noted are these: HT-1080. In a few lines:
as §1

The target of series [3] is 72 kDa type IV collagenase (Homo sapiens) (UniProt P08253). Description: Inhibition of MMP-2 activity in human HT1080 cells at 10 uM by gelatin zymography. The class given is cell-based. The settings on record: HT-1080. An outline of the steps: as §1
Sequence of 72 kDa type IV collagenase (Homo sapiens) (P08253 110-660 limits assumed): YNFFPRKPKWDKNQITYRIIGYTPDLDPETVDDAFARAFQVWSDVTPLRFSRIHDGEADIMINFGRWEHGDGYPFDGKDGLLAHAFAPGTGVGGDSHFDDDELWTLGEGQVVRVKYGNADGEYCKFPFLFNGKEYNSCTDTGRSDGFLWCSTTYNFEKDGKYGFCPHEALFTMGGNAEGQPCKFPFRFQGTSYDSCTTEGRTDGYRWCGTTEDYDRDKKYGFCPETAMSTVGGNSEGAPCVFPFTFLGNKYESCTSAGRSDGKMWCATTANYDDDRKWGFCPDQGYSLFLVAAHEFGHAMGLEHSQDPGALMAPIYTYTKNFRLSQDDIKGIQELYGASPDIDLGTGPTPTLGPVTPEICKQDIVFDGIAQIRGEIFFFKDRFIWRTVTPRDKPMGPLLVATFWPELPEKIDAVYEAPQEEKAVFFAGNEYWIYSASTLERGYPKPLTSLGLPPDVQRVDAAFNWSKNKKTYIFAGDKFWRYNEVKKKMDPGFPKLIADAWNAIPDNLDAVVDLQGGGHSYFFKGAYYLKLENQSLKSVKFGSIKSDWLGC
In series [4] the target is Matrix metalloproteinase-9 (Homo sapiens) (UniProt P14780). Description: Inhibition of MMP-9 activity in human HT1080 cells at 10 uM by gelatin zymography. The class given is cell-based. The conditions noted are these: HT-1080. In a few lines:
as §1

Series [5] has the same target. Description: Inhibition of MMP-9 activity in human HT1080 cells at 5 uM by gelatin zymography. The settings on record: HT-1080. It counts as cell-based. In a few lines: as §1
In series [6] the target is 72 kDa type IV collagenase (Homo sapiens) (UniProt P08253). Description: Inhibition of MMP-2 activity in human HT1080 cells at 5 uM by gelatin zymography. It counts as cell-based. The conditions noted are these: HT-1080. In a few lines: as §1
The nature of series [7]: Cytotoxicity against human HT1080 cells up to 7.5 uM. The settings on record: ht-1080. It counts as cell-based.
The target of series [8] is Matrix metalloproteinase 2/9 (Homo sapiens) (UniProt P08253+P14780). Description: Inhibition of MMP2/9 in human HT1080 cells assessed as reduction in degradation of fluorescien gelatin at 5 uM after 24 hrs by gelatin degradation assay. It counts as cell-based. The conditions noted are these: HT-1080. An outline of the steps:
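HT1080 cells exposed to 5 µM compound for 24 h at 37 °C on fluorescent gelatin. Cells then fixed, mounted in antifade reagent and imaged by inverted fluorescence microscopy. Degradation of the fluorescent gelatin compared with control.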

The test system of a further series is HT-1080. The series is described as follows: Inhibition of cell migration in human HT1080 cells at 5 uM after 24 hrs by transwell migration assay. The class given is functional, cell-based. An outline of the steps:
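Transwell migration: 8 × 10^4 HT1080 cells in serum-free medium with compound placed in upper chamber; lower chamber held DMEM with 10% FBS as attractant. After 24 h, non-migrated cells swabbed off; migrated cells stained with crystal violet and counted in five random fields, expressed as % of control.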

Sequence of Matrix metalloproteinase-9 (Homo sapiens) (P14780 whole entry): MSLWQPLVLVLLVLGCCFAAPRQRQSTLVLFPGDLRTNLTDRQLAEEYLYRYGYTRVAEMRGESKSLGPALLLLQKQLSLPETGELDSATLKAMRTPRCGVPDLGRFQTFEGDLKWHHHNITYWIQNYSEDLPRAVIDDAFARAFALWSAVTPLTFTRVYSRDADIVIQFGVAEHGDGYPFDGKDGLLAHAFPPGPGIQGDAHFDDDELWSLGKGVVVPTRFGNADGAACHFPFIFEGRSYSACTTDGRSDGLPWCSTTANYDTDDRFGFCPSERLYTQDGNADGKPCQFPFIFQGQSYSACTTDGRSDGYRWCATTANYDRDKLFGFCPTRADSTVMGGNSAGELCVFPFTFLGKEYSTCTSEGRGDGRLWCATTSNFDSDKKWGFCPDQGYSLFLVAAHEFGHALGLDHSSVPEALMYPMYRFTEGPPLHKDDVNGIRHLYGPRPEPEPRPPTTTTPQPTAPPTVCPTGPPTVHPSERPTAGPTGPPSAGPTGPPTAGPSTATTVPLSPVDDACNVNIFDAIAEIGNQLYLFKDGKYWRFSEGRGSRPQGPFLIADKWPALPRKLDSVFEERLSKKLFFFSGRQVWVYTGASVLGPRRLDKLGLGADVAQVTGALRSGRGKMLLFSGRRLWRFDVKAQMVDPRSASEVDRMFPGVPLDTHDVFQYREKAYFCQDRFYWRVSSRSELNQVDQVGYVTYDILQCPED
Sequence of Matrix metalloproteinase 2/9 (Homo sapiens) (P08253 whole entry, looked up): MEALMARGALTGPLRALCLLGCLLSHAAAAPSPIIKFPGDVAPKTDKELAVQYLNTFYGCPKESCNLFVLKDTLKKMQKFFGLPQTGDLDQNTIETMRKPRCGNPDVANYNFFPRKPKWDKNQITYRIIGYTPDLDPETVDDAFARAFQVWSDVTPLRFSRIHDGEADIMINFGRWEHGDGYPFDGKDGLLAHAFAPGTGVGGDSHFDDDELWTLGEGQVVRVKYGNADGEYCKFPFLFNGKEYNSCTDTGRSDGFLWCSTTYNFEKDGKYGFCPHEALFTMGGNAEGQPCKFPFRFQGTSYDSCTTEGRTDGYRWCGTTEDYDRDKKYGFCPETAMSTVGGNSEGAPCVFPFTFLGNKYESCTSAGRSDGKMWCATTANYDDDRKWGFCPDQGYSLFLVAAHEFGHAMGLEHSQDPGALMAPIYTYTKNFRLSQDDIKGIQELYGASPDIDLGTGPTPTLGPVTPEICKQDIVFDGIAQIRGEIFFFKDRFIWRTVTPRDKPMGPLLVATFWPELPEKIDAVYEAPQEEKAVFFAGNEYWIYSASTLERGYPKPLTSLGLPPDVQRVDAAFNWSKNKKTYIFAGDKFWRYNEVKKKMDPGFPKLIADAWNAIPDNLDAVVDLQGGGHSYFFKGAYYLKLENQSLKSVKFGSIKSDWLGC
Sequence of Matrix metalloproteinase 2/9 (Homo sapiens) (P14780 whole entry, looked up): as the sequence (P14780 whole entry) above

As usually defined, the inhibition is the change of the read-out against control, counted positive when it falls. Turning to `COc1ccc(-c2oc3ccccc3c(=O)c2-c2c(-c3ccc(OC)cc3)oc3ccccc3c2=O)cc1`, the inhibition result in series [1] and in series [2] was “inactive” in each case.
Take `O=c1c(-c2c(/C=C/c3ccccc3)oc3ccccc3c2=O)c(/C=C/c2ccccc2)oc2ccccc12`: the inhibition entry in series [3] and in series [4] was “inactive” in each case.
As to `O=c1c(-c2c(-c3ccccc3)oc3cc(O)ccc3c2=O)c(-c2ccccc2)oc2cc(O)ccc12`, the inhibition entry in series [3] and in series [4] was “inactive” each time.
Consider `COc1ccc(-c2oc3cc(O)cc(O)c3c(=O)c2-c2c(-c3ccc(OC)cc3)oc3cc(O)cc(O)c3c2=O)cc1`, for which the inhibition in series [5] is 90%; in series [3], 90%; in [6] it was 60%; in series [4], 90%; in series [1] it was “Dose-dependent effect”; in series [2] it was “Dose-dependent effect”. In addition, the Activity entry in series [7] was “Non-toxic”. In addition, the inhibition result (in series [8]; in the series on HT-1080) was “Active” throughout.
With `COc1ccc(-c2cc(=O)c3c(O)cc(O)cc3o2)cc1`, the inhibition result in series [5] and in [6] was “inactive” throughout.
Consider `COc1ccc2c(=O)c(-c3c(-c4ccccc4)oc4cc(OC)ccc4c3=O)c(-c3ccccc3)oc2c1`, for which the inhibition result in series [1] and in series [2] was “inactive” throughout.
With `COc1ccc(-c2oc3cc(O)cc(O)c3c(=O)c2-c2c(-c3ccc(OC)c(OC)c3)oc3cc(O)cc(O)c3c2=O)cc1OC`, the inhibition result in series [3] was “Active”.
Consider `COc1cc(OC)c2c(=O)c(-c3c(-c4ccccc4)oc4cc(OC)cc(OC)c4c3=O)c(-c3ccccc3)oc2c1`, for which the inhibition result in [1] and in series [2] was “inactive” in each case.
Consider `COc1ccccc1-c1oc2ccccc2c(=O)c1-c1c(-c2ccccc2OC)oc2ccccc2c1=O`, for which the inhibition entry in series [1] and in series [2] was “inactive” throughout.
For the compound `O=c1c(-c2c(-c3ccco3)oc3ccccc3c2=O)c(-c2ccco2)oc2ccccc12`, the inhibition entry in series [3] is “Active”.
As for `COc1ccc(-c2oc3cc(OC)cc(OC)c3c(=O)c2-c2c(-c3ccc(OC)cc3)oc3cc(OC)cc(OC)c3c2=O)cc1`, the inhibition entry in series [1] and in [2] was “inactive” throughout.

Source of the values: ChEMBL document CHEMBL3585295, “Synthesis and discovery of (I-3,II-3)-biacacetin as a novel non-zinc binding inhibitor of MMP-2 and MMP-9” (Bioorg Med Chem, 2015).
